Test results as given in PubChem BioAssay.
Active and inactive are the calls of the source.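 Rule for the calls, unless noted: active = viability at or under a set limit in both replicates, limit being median viability minus 3 SD (cut at about 48% in these data, passing the limit was not always enough); inconclusive = at or under the limit in just one replicate; inactive = at or above the limit in both replicates.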

Experiments:
[1] = Her2 expression decrease, cell viability multiplex – SKBR3 breast tumor cells, AlphaScreen, ATP viability, primary screen (AID 461;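 active = Her2 level under about 52% in both replicate screens, with viability over 70% of control, limit read from the data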;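 for Her2 level: lower value means less Her2 protein in the cells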;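 for viability: percent of carrier control wells set as 100% viability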); conditions: SKBR3 Her2 protein level, 18-24 h, measured here: SKBR3 viability, ATP luminescence, at 10 µM
[2] = molecular target: Receptor tyrosine-protein kinase erbB-2 (Homo sapiens) (UniProt P04626); test: as above; conditions: 18-24 h, at 10 µM, stronger effect = lower value
[3] = reduced viability of SK-BR-3 breast cancer cells – cell-based, 24 h, human, pilot screen (AID 572;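 active = viability at or below 10% of carrier control in both of two separate runs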;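 note: compound exposure lasted between 18 and 24 h rather than exactly 24 h; 100% = carrier-treated control wells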); conditions: SK-BR-3 viability, CellTiter-Glo luminescence, at 10 µM, stronger effect = lower value
[4] = HUVEC growth inhibition – cell-based, human, primary screen (AID 575;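 active = viability at or below 30% in both replicate assays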;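 note: 100% = median of untreated cell wells with 0.1% DMSO on each plate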); conditions: HUVEC proliferation, CellTiter-Glo luminescence, 72 h; at 10 µM; stronger effect = lower value
Outline: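 Assay system: Primary human umbilical vein endothelial cells | Quantity: 1250 cells per well | Medium: Supplemented EBM, 2% fetal bovine serum | Detection: CellTiter-Glo luminescence measuring cellular ATP | Read-out: % viability vs DMSO wells | Plate: Collagen-coated 384-well format | Times: 72 h exposure, 37 °C, 5% CO2, 30 min RT equilibration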

[5] = H69AR cell proliferation blockers – human, duplicate replicates, primary screen (AID 580); conditions: H69AR lung tumor cells viability, ATP luminescence, 72 h; at 10 µM; stronger effect = lower value;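 note: 100% = mean luminescence of untreated wells and 0% = no signal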
[6] = MRP1 drug-resistance reversers in H69AR cells – cell-based, doxorubicin co-treatment, pilot screen (AID 601;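 active = viability loss from added drug above about 55%, and viability with drug at most 40%, in both replicates, limit read from the data, passing the limit was not always enough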); conditions: CellTiter-Glo, 72 h, at 10 µM; for differential viability (reversal): stronger effect = higher value
[7] = yeast transport mutant growth inhibition pilot in 384-well plates, post-Golgi transport modulator project (AID 636; in the data active = inhibition above about 31%); conditions: absorbance 615 nm, about 18 h, stronger effect = higher value
[8] = growth suppression of yeast trafficking mutant, preliminary HTS, modulators of trafficking downstream of Golgi apparatus project, 1536-format plate, OD 615 nm (AID 637; in the data active = inhibition above about 30%); conditions: yeast transport mutant growth, absorbance 615 nm, 18 h; stronger effect = higher value
[9] = H69AR cells + 2 uM doxorubicin, measured here: viability with 2 uM doxorubicin, stronger effect = lower value
[10] = H69AR cells, compound alone cytotoxicity

Sequence of Receptor tyrosine-protein kinase erbB-2 (Homo sapiens) (P04626 whole entry, looked up): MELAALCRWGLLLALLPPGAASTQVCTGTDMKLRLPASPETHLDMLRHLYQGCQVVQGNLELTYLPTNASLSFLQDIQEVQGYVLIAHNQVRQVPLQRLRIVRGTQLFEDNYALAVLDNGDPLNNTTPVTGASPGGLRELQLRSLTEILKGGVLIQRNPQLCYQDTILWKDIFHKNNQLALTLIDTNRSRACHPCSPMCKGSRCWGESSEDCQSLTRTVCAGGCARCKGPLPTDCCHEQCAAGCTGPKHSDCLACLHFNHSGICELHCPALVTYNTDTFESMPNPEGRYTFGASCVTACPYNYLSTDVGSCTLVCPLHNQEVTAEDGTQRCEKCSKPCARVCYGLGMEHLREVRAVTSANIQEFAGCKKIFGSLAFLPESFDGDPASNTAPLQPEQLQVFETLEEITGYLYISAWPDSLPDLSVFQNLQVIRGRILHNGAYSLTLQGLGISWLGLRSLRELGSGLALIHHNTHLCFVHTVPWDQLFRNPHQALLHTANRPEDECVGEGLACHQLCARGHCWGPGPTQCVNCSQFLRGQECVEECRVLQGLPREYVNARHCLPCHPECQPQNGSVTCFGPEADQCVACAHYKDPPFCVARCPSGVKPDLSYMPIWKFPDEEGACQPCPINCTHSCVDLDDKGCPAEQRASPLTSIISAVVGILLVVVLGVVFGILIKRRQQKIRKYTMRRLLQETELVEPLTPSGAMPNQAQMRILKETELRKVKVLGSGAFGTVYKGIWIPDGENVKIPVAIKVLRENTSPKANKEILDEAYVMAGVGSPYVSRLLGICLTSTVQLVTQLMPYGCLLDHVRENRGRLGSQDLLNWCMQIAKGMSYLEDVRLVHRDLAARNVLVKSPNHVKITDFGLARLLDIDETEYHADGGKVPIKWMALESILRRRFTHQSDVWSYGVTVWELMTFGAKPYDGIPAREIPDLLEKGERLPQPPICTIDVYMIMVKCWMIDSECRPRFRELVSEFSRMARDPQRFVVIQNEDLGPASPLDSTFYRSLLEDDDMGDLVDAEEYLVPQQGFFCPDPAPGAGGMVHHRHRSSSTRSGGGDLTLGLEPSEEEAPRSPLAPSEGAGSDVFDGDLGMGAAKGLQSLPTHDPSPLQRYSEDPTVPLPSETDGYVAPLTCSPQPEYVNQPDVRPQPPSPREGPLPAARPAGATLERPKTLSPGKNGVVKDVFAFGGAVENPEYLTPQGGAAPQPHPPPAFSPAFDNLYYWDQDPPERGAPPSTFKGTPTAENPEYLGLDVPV

Row | SMILES | viability [1] [%] | Her2 level [2] | viability [3] | viability [4] | viability [5] | differential viability (reversal) ([6]; H69AR cells + 2 uM doxorubicin) | viability [6, 9] [%] | viability [6, 10] [%] | inhibition [7] | inhibition [8]
1 | COc1ccc2[nH]c(=O)c(CN(C(=O)c3cccnc3)c3ccccc3OC)cc2c1 | 104 | 97% (inactive) | 104% (inactive) | 90.8% (inactive) | 89.1% (inactive) | -2.19% (inactive) | 91.3 | 89.1 | -6% (inactive) | -0.16% (inactive)
2 | O=C(Cn1ccc2ccccc2c1=O)Nc1ccc2c(c1)OCO2 | 104 | 95.5% (inactive) | 104% (inactive) | 95.7% (inactive) | 107% (inactive) | 14.8% (inactive) | 92.2 | 107 | 1.49% (inactive) | -3.17% (inactive)
3 | CCc1nn2c(=O)cc(CSc3nc4sc5c(c4c(=O)n3C)CCCC5)nc2s1 | 100 | 98% (inactive) | 100% (inactive) | 113% (inactive) | 90% (inactive) | 0.36% (inactive) | 89.6 | 90 | -0.65% (inactive) | 10% (inactive)
4 | O=S(=O)(NCC1CCCO1)c1cccc(C(F)(F)F)c1 (stereo not given) | 97 | 93.5% (inactive) | 97% (inactive) | 95.1% (inactive) | 95.1% (inactive) | 6.7% (inactive) | 88.4 | 95.1 | -0.66% (inactive) | -5.64% (inactive)
5 | CCCn1c(NC(=O)C2COc3ccccc3O2)nc2ccccc21 (stereo not given) | 99.5 | 90% (inactive) | 99.5% (inactive) | 66.1% (inactive) | 67.8% (inactive) | -13.7% (inactive) | 81.6 | 67.8 | -3.47% (inactive) | 5.74% (inactive)
6 | CCOc1cc(C(=O)N2CCN(c3ccccc3)CC2)cc(OCC)c1OCC | 98.5 | 97% (inactive) | 98.5% (inactive) | 90.1% (inactive) | 97.2% (inactive) | 3.12% (inactive) | 94 | 97.2 | -4.93% (inactive) | -5.32% (inactive)
7 | O=C(Nc1ccc(N2CCOCC2)c(F)c1)c1ccncc1 | 97 | 99% (inactive) | 97% (inactive) | 114% (inactive) | 96.6% (inactive) | 12.5% (inactive) | 84.2 | 96.6 | -4.27% (inactive) | 1.64% (inactive)
8 | CC(=O)c1cccc(N(CC(=O)N2CCCC2)S(C)(=O)=O)c1 | 91.5 | 93% (inactive) | 91.5% (inactive) | 99.3% (inactive) | 99.7% (inactive) | 5.66% (inactive) | 94.1 | 99.7 | -6.67% (inactive) | 0.48% (inactive)
9 | Cc1ccc(-c2nnn(CC(=O)NC3CC4CCC3C4)n2)cc1 (stereo not given) | 109 | 91% (inactive) | 109% (inactive) | 118% (inactive) | 93.3% (inactive) | 5.1% (inactive) | 88.2 | 93.3 | -6.58% (inactive) | -6.77% (inactive)
10 | O=C(CSc1ncnc2sc3c(c12)CCCCC3)NCc1ccco1 | 92.5 | 61% (inactive) | 92.5% (inactive) | 41.3% (inactive) | 18% (active) | -52.1% (inactive) | 70.1 | 18 | -2.63% (inactive) | -3.65% (inactive)
11 | O=C(c1ccccc1)c1ccc2nc[nH]c2c1 | 96.5 | 89.5% (inactive) | 96.5% (inactive) | 75.4% (inactive) | 102% (inactive) | -15.3% (inactive) | 117 | 102 | 0.26% (inactive) | 3.06% (inactive)
12 | CCC(Sc1nc2sc(C(=O)OC)c(C)c2c(=O)n1N)C(=O)NCC1CCCO1 (stereo not given) | 102 | 88% (inactive) | 102% (inactive) | 94.2% (inactive) | 82.2% (inactive) | -5.51% (inactive) | 87.7 | 82.2 | -6.49% (inactive) | -1.27% (inactive)
13 | Fc1ccccc1C(c1nnnn1Cc1ccc2c(c1)OCO2)N1CCN(Cc2ccccc2)CC1 (stereo not given) | 121 | 88% (inactive) | 121% (inactive) | 69.6% (inactive) | 89.3% (inactive) | -7.54% (inactive) | 96.9 | 89.3 | 2.16% (inactive) | -4.13% (inactive)
14 | COCCOC(=O)c1c(C)oc2ccc(NS(=O)(=O)c3ccc(F)cc3)cc12 | 85.5 | 90.5% (inactive) | 85.5% (inactive) | 93% (inactive) | 90.5% (inactive) | -4.71% (inactive) | 95.2 | 90.5 | -2.43% (inactive) | 2.7% (inactive)
15 | CCOc1ccccc1NC(=O)C1CCCN(C(=O)NCc2ccccc2)C1 (stereo not given) | 102 | 89.5% (inactive) | 102% (inactive) | 96.8% (inactive) | 100% (inactive) | 3.45% (inactive) | 96.6 | 100 | -2.13% (inactive) | 4.26% (inactive)
16 | COCCOc1nc2ccccc2nc1C | 126 | 94% (inactive) | 126% (inactive) | 88.4% (inactive) | 87.6% (inactive) | 0.7% (inactive) | 86.9 | 87.6 | -3.55% (inactive) | 4.19% (inactive)
17 | O=C(N1CCCCCC1)N1CCN(S(=O)(=O)N2CCCCC2)CC1 | 101 | 91.5% (inactive) | 101% (inactive) | 99.5% (inactive) | 94% (inactive) | -5.71% (inactive) | 99.7 | 94 | -2.76% (inactive) | -2.26% (inactive)
18 | CC1(C)Cc2noc(N)c2C(C)(C)N1OC(=O)c1ccco1 | 118 | 82.5% (inactive) | 118% (inactive) | 93.1% (inactive) | 94.5% (inactive) | 2.83% (inactive) | 91.7 | 94.5 | -3.55% (inactive) | 3.81% (inactive)
19 | CCOC(=O)C1=C(NC#N)OC(C)=C(C)C1c1ccc(O)cc1 (stereo not given) | 92.5 | 79% (inactive) | 92.5% (inactive) | 95.1% (inactive) | 90.3% (inactive) | 3.92% (inactive) | 86.4 | 90.3 | 0.27% (inactive) | 0.65% (inactive)
20 | COC(=O)c1cc(OC)c(OCc2cc(C(=O)OC)oc2C)c(OC)c1 | 95 | 89.5% (inactive) | 95% (inactive) | 107% (inactive) | 90.7% (inactive) | 1.03% (inactive) | 89.7 | 90.7 | -9.32% (inactive) | 1.8% (inactive)
21 | O=C(CSc1nnc(-c2ccccc2Cl)n1Cc1ccco1)Nc1ccc2c(c1)OCCO2 | 83.5 | 80% (inactive) | 83.5% (inactive) | 93.9% (inactive) | 77.7% (inactive) | -12.8% (inactive) | 90.5 | 77.7 | -3.07% (inactive) | -4.75% (inactive)
22 | Cc1c(C(=O)Nc2cnccn2)oc2ccccc12 | 110 | 72% (inactive) | 110% (inactive) | 58.6% (inactive) | 37.4% (active) | -35.3% (inactive) | 72.7 | 37.4 | -5.6% (inactive) | 3.49% (inactive)
23 | COCCn1c(SCC(=O)N(C(C)C)C(C)C)nnc1-c1cc2ccccc2cc1O | 96 | 91.5% (inactive) | 96% (inactive) | 106% (inactive) | 88.3% (inactive) | 0.38% (inactive) | 88 | 88.3 | -1.3% (inactive) | -5.5% (inactive)
24 | CN(Cc1cccs1)CC(O)COCc1ccco1 (stereo not given) | 107 | 91.5% (inactive) | 107% (inactive) | 109% (inactive) | 90.5% (inactive) | -3.35% (inactive) | 93.9 | 90.5 | -3.92% (inactive) | 2.22% (inactive)
25 | Cc1ccc(C(C)n2cc(C(=O)NCCN3CCN(C)CC3)nn2)cc1 (stereo not given) | 106 | 94% (inactive) | 106% (inactive) | 93.5% (inactive) | 86.1% (inactive) | -5% (inactive) | 91.1 | 86.1 | -2.21% (inactive) | -6.19% (inactive)
26 | CCOc1ccc(C(=O)N(CN2CCCC2=O)c2ccc(C)cc2)cc1 | 125 | 114% (inactive) | 125% (inactive) | 116% (inactive) | 95.1% (inactive) | 7.87% (inactive) | 87.2 | 95.1 | -6% (inactive) | 1.94% (inactive)
27 | CCc1cccc(NS(=O)(=O)c2c(C)n[nH]c2C)c1 | 92 | 96% (inactive) | 92% (inactive) | 110% (inactive) | 107% (inactive) | 13.2% (inactive) | 93.5 | 107 | -6.05% (inactive) | -5.08% (inactive)
28 | CCOC(=O)c1sc2nc(C)cc(C)c2c1N | 105 | 95% (inactive) | 105% (inactive) | 110% (inactive) | 98.4% (inactive) | 15.6% (inactive) | 82.8 | 98.4 | -5.07% (inactive) | 4.52% (inactive)
